How the values were obtained:
[1] = test system: patients with relapsed or refractory hematologic malignancies; test: Phase 1 dose escalation: adverse events, DLT, MTD; assay type: in vivo
[2] = test system: primary acute myeloid leukemia blasts; conditions: tested at nanomolar levels (0.1-100 nmol/L); cited from earlier work
[3] = test system: 20S chymotrypsin-like proteasome activity; assay type: in vivo, human
Summary of the method: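 Chymotrypsin-like proteasome activity in patient whole blood and PBMCs, read with a fluorogenic substrate. Samples: cycle 1 day 1 predose, 1 and 24 h postdose; predose and 1 h postdose on cycle 1 day 5 and day 1 of cycles 2 and 3. Dosing was i.v. push days 1–5 with 9-d rest. Percent activity is each sample's specific activity relative to cycle 1 day 1 predose. Mean ± SEM.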

**Q.** What does the source list for `CC(C)C[C@H](NC(=O)[C@H](CCc1ccccc1)NC(=O)CN1CCOCC1)C(=O)N[C@@H](Cc1ccccc1)C(=O)N[C@@H](CC(C)C)C(=O)[C@@]1(C)CO1` [carfilzomib]?
**A.** Adverse event Dyspnea, Grade 1 ([1]; human, in vivo): 6 (21) n (%); Adverse event Dyspnea, Grade 2 ([1]; human, in vivo): 0 (0) n (%); Adverse event Dyspnea, Grade 3 ([1]; human, in vivo): 1 (3) n (%); Adverse event Dyspnea, Grade 4 ([1]; human, in vivo): 1 (3) n (%); Adverse event Exertional dyspnea, All Grades ([1]; human, in vivo): 6 (21) n (%); Adverse event Exertional dyspnea, Grade 1 ([1]; human, in vivo): 6 (21) n (%); Adverse event Exertional dyspnea, Grade 2 ([1]; human, in vivo): 0 (0) n (%); Adverse event Exertional dyspnea, Grade 3 ([1]; human, in vivo): 0 (0) n (%); Adverse event Exertional dyspnea, Grade 4 ([1]; human, in vivo): 0 (0) n (%); Adverse event Fatigue, All Grades ([1]; human, in vivo): 14 (48) n (%); Adverse event Fatigue, Grade 1 ([1]; human, in vivo): 10 (35) n (%); Adverse event Fatigue, Grade 2 ([1]; human, in vivo): 3 (10) n (%); Adverse event Fatigue, Grade 3 ([1]; human, in vivo): 1 (3) n (%); Adverse event Fatigue, Grade 4 ([1]; human, in vivo): 0 (0) n (%); Adverse event Headache, All Grades ([1]; human, in vivo): 7 (24) n (%); Adverse event Headache, Grade 1 ([1]; human, in vivo): 7 (24) n (%); Adverse event Headache, Grade 2 ([1]; human, in vivo): 0 (0) n (%); Adverse event Headache, Grade 3 ([1]; human, in vivo): 0 (0) n (%); Adverse event Headache, Grade 4 ([1]; human, in vivo): 0 (0) n (%); Adverse event Hypoesthesia, All Grades ([1]; human, in vivo): 8 (28) n (%); Adverse event Hypoesthesia, Grade 1 ([1]; human, in vivo): 5 (17) n (%); Adverse event Hypoesthesia, Grade 2 ([1]; human, in vivo): 3 (10) n (%); Adverse event Hypoesthesia, Grade 3 ([1]; human, in vivo): 0 (0) n (%); Adverse event Hypoesthesia, Grade 4 ([1]; human, in vivo): 0 (0) n (%); Adverse event Nausea, All Grades ([1]; human, in vivo): 14 (48) n (%); Adverse event Nausea, Grade 1 ([1]; human, in vivo): 11 (38) n (%); Adverse event Nausea, Grade 2 ([1]; human, in vivo): 3 (10) n (%); Adverse event Nausea, Grade 3 ([1]; human, in vivo): 0 (0) n (%); Adverse event Nausea, Grade 4 ([1]; human, in vivo): 0 (0) n (%); Adverse event Paresthesia, All Grades ([1]; human, in vivo): 6 (21) n (%); Adverse event Paresthesia, Grade 1 ([1]; human, in vivo): 4 (14) n (%); Adverse event Paresthesia, Grade 2 ([1]; human, in vivo): 2 (7) n (%); Adverse event Paresthesia, Grade 3 ([1]; human, in vivo): 0 (0) n (%); Adverse event Paresthesia, Grade 4 ([1]; human, in vivo): 0 (0) n (%); Adverse event Peripheral edema, All Grades ([1]; human, in vivo): 7 (24) n (%); Adverse event Peripheral edema, Grade 1 ([1]; human, in vivo): 7 (24) n (%); Adverse event Peripheral edema, Grade 2 ([1]; human, in vivo): 0 (0) n (%); Adverse event Peripheral edema, Grade 3 ([1]; human, in vivo): 0 (0) n (%); Adverse event Peripheral edema, Grade 4 ([1]; human, in vivo): 0 (0) n (%); Adverse event Pyrexia, All Grades ([1]; human, in vivo): 8 (28) n (%); Grade 3 and 4 adverse events: ALT increased, Grade 3 ([1]; human, in vivo): 1 (3) n (%); Grade 3 and 4 adverse events: ALT increased, Grade 4 ([1]; human, in vivo): 0 (0) n (%); Grade 3 and 4 adverse events: Acute bronchitis, Grade 3 ([1]; human, in vivo): 1 (3) n (%); Grade 3 and 4 adverse events: Acute bronchitis, Grade 4 ([1]; human, in vivo): 0 (0) n (%); Grade 3 and 4 adverse events: Acute bronchitis, Grades 3-4 ([1]; human, in vivo): 1 (3) n (%); Grade 3 and 4 adverse events: Alkaline phosphatase increased, Grade 3 ([1]; human, in vivo): 1 (3) n (%); Grade 3 and 4 adverse events: Alkaline phosphatase increased, Grade 4 ([1]; human, in vivo): 0 (0) n (%); Grade 3 and 4 adverse events: Alkaline phosphatase increased, Grades 3-4 ([1]; human, in vivo): 1 (3) n (%); Grade 3 and 4 adverse events: Anemia, Grade 3 ([1]; human, in vivo): 1 (3) n (%); Grade 3 and 4 adverse events: Anemia, Grade 4 ([1]; human, in vivo): 0 (0) n (%); Grade 3 and 4 adverse events: Dyspnea, Grade 3 ([1]; human, in vivo): 1 (3) n (%); Grade 3 and 4 adverse events: Dyspnea, Grade 4 ([1]; human, in vivo): 1 (3) n (%); Grade 3 and 4 adverse events: Fatigue, Grade 3 ([1]; human, in vivo): 1 (3) n (%); Grade 3 and 4 adverse events: Fatigue, Grade 4 ([1]; human, in vivo): 0 (0) n (%); Grade 3 and 4 adverse events: Fatigue, Grades 3-4 ([1]; human, in vivo): 1 (3) n (%); Grade 3 and 4 adverse events: Febrile neutropenia, Grade 3 ([1]; human, in vivo): 1 (3) n (%); Grade 3 and 4 adverse events: Febrile neutropenia, Grade 4 ([1]; human, in vivo): 0 (0) n (%); Grade 3 and 4 adverse events: Febrile neutropenia, Grades 3-4 ([1]; human, in vivo): 1 (3) n (%); Grade 3 and 4 adverse events: Gastrointestinal hemorrhage, Grade 3 ([1]; human, in vivo): 1 (3) n (%); Grade 3 and 4 adverse events: Gastrointestinal hemorrhage, Grade 4 ([1]; human, in vivo): 0 (0) n (%); Grade 3 and 4 adverse events: Gastrointestinal hemorrhage, Grades 3-4 ([1]; human, in vivo): 1 (3) n (%); Grade 3 and 4 adverse events: Hemoglobin decreased, Grade 3 ([1]; human, in vivo): 1 (3) n (%); Grade 3 and 4 adverse events: Hemoglobin decreased, Grade 4 ([1]; human, in vivo): 0 (0) n (%); Grade 3 and 4 adverse events: Hemoglobin decreased, Grades 3-4 ([1]; human, in vivo): 1 (3) n (%); maximum tolerated dose (MTD) ([1]; i.v. push on 5 consecutive days within 14-day cycles): 15 mg/m^2; DLTs in the initial seven dose cohorts ([1]; in vivo): No DLTs were observed; autocrine- and cytokine-dependent proliferation [2]: inhibited autocrine- and cytokine-dependent proliferation; Recovery of proteasome activity in PBMCs ([3]; during the 9-day rest period): generally returned to baseline; Recovery of proteasome activity in whole blood ([3]; during the 9-day rest period): only partially recovered; Proteasome inhibition after a single dose ([3]; whole blood and PBMCs, dose levels of 15 mg/m^2 and higher, 1 hour after dosing on day 1): > 75%; Proteasome inhibition after the fifth consecutive day of dosing ([3]; whole blood and PBMCs, highest dose groups, 1 h after the fifth dose): > 90%

Source: publication PMC4019989 (Clinical cancer research : an official journal of the …, 2009)
